Where only a bound is given, the exact number is not on record here.

Data set [1] concerns NCI-H460 (lung carcinoma). Nature of the data set: IncuCyte real-time proliferation assay, NCI-H460. It counts as cell-based. The settings on record: NCI-H460, 72 h; * mean of two independent experiments ± SEM.
The subject of data set [2] is peripheral blood mononuclear cells (PBMCs). As to the kind of experiment: In vitro apoptosis induction assay in PBMC. It counts as cell-based. The settings on record: 72 h; for viability of normal PBMCs: PBMC from two healthy donors, 100 to 0.16 µM; for number of apoptotic and dead cells: PBMC, 100 µM, caspase-3/7 and PI. A digest of the protocol: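 Counter-screen on normal PBMCs from two healthy donors. Cells were exposed to graded test-compound concentrations with Caspase-3/7 Green Reagent added. Activated intracellular caspase-3/7 cleaves the reagent at its DEVD motif, marking apoptotic cells. Propidium iodide staining separated dead from live cells. Read-out: numbers of apoptotic and dead cells.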

The subject of a further data set is LN-229 (glioblastoma). Nature of the data set: IncuCyte real-time proliferation assay, LN-229. It counts as cell-based. The settings on record: LN-229, 72 h; * mean of two independent experiments ± SEM.
Data set [3] has as its system Z-138 (non-Hodgkin lymphoma). As to the kind of experiment: IncuCyte real-time proliferation assay, Z-138. It counts as cell-based. The settings on record: Z-138, 72 h; * mean of two independent experiments ± SEM.
In data set [4] the test system is Capan-1 (pancreatic adenocarcinoma). As to the kind of experiment: IncuCyte real-time proliferation assay, Capan-1. The data set is classed as cell-based. The settings on record: Capan-1, 72 h; * mean of two independent experiments ± SEM.
Data set [5] relates to K-562 (chronic myeloid leukemia). As to the kind of experiment: IncuCyte real-time proliferation assay, K-562. The data set is classed as cell-based. The settings on record: K-562, 72 h; * mean of two independent experiments ± SEM.
For data set [6], the system named is HL-60 (acute myeloid leukemia). As to the kind of experiment: IncuCyte real-time proliferation assay, HL-60. It counts as cell-based. The settings on record: HL-60, 72 h; * mean of two independent experiments ± SEM.
The next data set relates to hCoV-229E. It counts as cell-based, human corona virus 229E. The settings on record: […]; (*) mean of three independent experiments ± SEM.
Data set [7] has as its system alpha-tubulin in HEp-2 cells. Nature of the data set: Tubulin immune fluorescence staining in HEp-2 cells. It counts as cell-based, human. The settings on record: HEp-2 cells treated for 3 h.
For data set [8], the system named is DND-41 (acute lymphoblastic leukemia). Nature of the data set: IncuCyte real-time proliferation assay, DND-41. The settings on record: DND-41, 72 h; * mean of two independent experiments ± SEM. It counts as cell-based.
Data set [9] has as its system HCT-116 (colorectal carcinoma). Nature of the data set: IncuCyte real-time proliferation assay, HCT-116. The data set is classed as cell-based. The settings on record: HCT-116, 72 h; * mean of two independent experiments ± SEM.

For orientation: IC50 means the concentration that gives 50% inhibition. One may read the CC50 as the concentration that lowers cell viability or growth by half. The term EC50 denotes the concentration giving half of the maximal effect. Read a high EC50 as a need for much substance. On to `Cc1ccc(C(=O)C2Sc3nnc(-n4nc(C)cc4C)n3NC2c2cc(F)c(F)c(F)c2)cc1` (racemic) [Compound 5j, ( ±)-(3-(3,5-Dimethyl-1H-pyrazol-1-yl)-6-(3,4,5-trifluorophenyl)-6,7-dihydro-5H-[1,2,4]triazole [3,4-b][1,3,4]thiadiazin-7-yl)(p-tolyl)methanone], for which the IC50 in data set [1] was 56000 nM; in the data set with LN-229 (glioblastoma) it was 2700 ± 200 nM; in [3], 1900 ± 30 nM; in data set [4], 2300 ± 200 nM; in data set [5], 3400 ± 200 nM; in data set [6], 13000 ± 2800 nM. The IC50 was 2400 ± 400 nM in [8] and 2500 ± 90 nM in data set [9]. The “viability of normal PBMCs” value in data set [2] is “did not inhibit the viability”. In addition, in data set [2], the “number of apoptotic and dead cells” value is “small increase in the number of apoptotic and dead cells”. This compound also displayed a cytotoxic concentration (CC50) in the data set on HEL 299 cells of 23800 nM. The EC50 with hCoV-229E was over 100000 nM. In addition, the polymerization of tubulin result in data set [7] is “inhibit the polymerization of tubulin in a dose-dependent manner”.
As to `COc1ccc(C(=O)C2Sc3nnc(-n4nc(C)cc4C)n3NC2c2ccco2)cc1` (racemic) [Compound 5q, ( ±)-(3-(3,5-Dimethyl-1H-pyrazol-1-yl)-6-(furan-2-yl)-6,7-dihydro-5H-[1,2,4]triazolo[3,4-b][1,3,4]thiadiazin-7-yl)(4-methoxyphenyl)methanone], the IC50 in data set [1] turned out to be 2500 ± 200 nM; in the data set with LN-229 (glioblastoma) it was 700 ± 90 nM; in data set [3], 400 ± 5 nM; in [4] it was 1100 ± 700 nM; in data set [5], 2300 ± 1600 nM; in data set [6], 2000 ± 400 nM. For the same compound, the IC50 in data set [8] turned out to be 600 ± 200 nM; in data set [9] it was 1000 ± 400 nM. Besides, in data set [2], the “viability of normal PBMCs” value is given as “did not inhibit the viability”. Moreover, the “number of apoptotic and dead cells” value in [2] was “small increase in the number of apoptotic and dead cells”. In addition, the CC50 in the data set with HEL 299 cells was under 800 nM. Further, the EC50 in the data set on hCoV-229E is over 100000 nM. Moreover, in data set [7], the polymerization of tubulin result is listed as “inhibit the polymerization of tubulin in a dose-dependent manner”.
Turning to `COc1ccc(C2=C(C(=O)c3ccc([N+](=O)[O-])cc3)Sc3nnc(-n4nc(C)cc4C)n3N2)c(OC)c1` [Compound 5p, ( ±)-(6-(2,4-dimethoxyphenyl)-3-(3,5-dimethyl-1H-pyrazol-1-yl)-5H-[1,2,4]triazolo[3,4-b][1,3,4]thiadiazin-7-yl)(4-nitrophenyl)methanone], the IC50 (in [1]; with LN-229 (glioblastoma); in data set [3]; in data set [4]; in data set [5]; in [6]) was over 100000 nM each time. Moreover, the IC50 in data set [8] and in [9] was over 100000 nM throughout. The compound further came in with a CC50 with HEL 299 cells of over 100000 nM. Further, the EC50 in the data set on hCoV-229E was over 100000 nM.

The values above are taken from publication PMC8223195 (Molecular Diversity, 2021).
